The source made the active and inactive calls. The rule behind the calls is not given here.
Assays:
[1] = target: Human immunodeficiency virus type 1 reverse transcriptase (Human immunodeficiency virus 1) (UniProt Q72547); assay: Inhibition of wild type HIV1 recombinant reverse transcriptase p66/p51 heterodimer at 10 to 100 uM after 10 mins by gel-based radiolabeled primer extension assay
Method in brief: (§1)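 Purified p66/p51 HIV-1 RT (10 nM) was added to start reactions containing 50 nM of a 40 nt DNA template annealed to a 5′ end-labeled 22 nt DNA primer. The mix held 200 μM dNTPs, 10 mM Tris-HCl pH 8.0, 80 mM NaCl and 6 mM MgCl2. Reactions ran 10 min at 37 °C and were stopped with formamide gel-loading buffer. Inhibitor was tested at 10 nM–1 mM in tenfold steps, with a no-inhibitor lane.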

[2] = target: Human immunodeficiency virus type 1 reverse transcriptase (Human immunodeficiency virus 1) (UniProt Q72547); assay: Inhibition of wild type HIV1 recombinant reverse transcriptase p66/p51 heterodimer […] after 10 mins by gel-based radiolabeled primer extension assay
[3] = tested on: Human immunodeficiency virus type 1 reverse transcriptase (Human immunodeficiency virus 1), Q72547 [M184V,K65R,Y115F]; assay: Inhibition of NRTI-resistant HIV1 recombinant reverse transcriptase p66/p51 M184V/K65R/Y115F mutant at 100 uM after 10 mins by gel-based radiolabeled primer extension assay; method in brief: as §1
[4] = target: Human immunodeficiency virus type 1 reverse transcriptase (Human immunodeficiency virus 1) (UniProt Q72547); assay: Inhibition of NNRTI-resistant HIV1 recombinant reverse transcriptase p66/p51 heterodimer up to 1 mM after 10 mins by gel-based radiolabeled primer extension assay; method in brief: as §1
[5] = target: Human immunodeficiency virus type 1 reverse transcriptase (Human immunodeficiency virus 1) (UniProt Q72547); assay: Inhibition of wild type HIV1 recombinant reverse transcriptase p66/p51 heterodimer at 10 nM after 10 mins by gel-based radiolabeled primer extension assay; method in brief: as §1
[6] = tested on: Human immunodeficiency virus type 1 reverse transcriptase (Human immunodeficiency virus 1), Q72547 [M184V,K65R,Y115F]; assay: Inhibition of NRTI-resistant HIV1 recombinant reverse transcriptase p66/p51 M184V/K65R/Y115F mutant at 10 uM after 10 mins by gel-based radiolabeled primer extension assay; method in brief: as §1
[7] = tested on: Human immunodeficiency virus type 1 reverse transcriptase (Human immunodeficiency virus 1), Q72547 [M184V,K65R,Y115F]; assay: Inhibition of NRTI-resistant HIV1 recombinant reverse transcriptase p66/p51 M184V/K65R/Y115F mutant at 10 nM after 10 mins by gel-based radiolabeled primer extension assay; method in brief: as §1
[8] = target: Human immunodeficiency virus type 1 reverse transcriptase (Human immunodeficiency virus 1) (UniProt Q72547); assay: Inhibition of NNRTI-resistant HIV1 recombinant reverse transcriptase p66/p51 heterodimer at 10 nM to 10 uM after 10 mins by gel-based radiolabeled primer extension assay
[9] = target: Human immunodeficiency virus type 1 reverse transcriptase (Human immunodeficiency virus 1) (UniProt Q72547); assay: Inhibition of NNRTI-resistant HIV1 recombinant reverse transcriptase p66/p51 heterodimer at 100 uM after 10 mins by gel-based radiolabeled primer extension assay; method in brief: as §1

Row | SMILES | inhibition [1] | inhibition [2] | inhibition [3] | inhibition [4] | inhibition [5] | inhibition [6] | inhibition [7] | inhibition [8] | inhibition [9]
1 | Cc1cn([C@H]2C[C@H](F)[C@@H](COP(=O)(OP(=O)(O)O)OP(=O)(O)O)O2)c(=O)[nH]c1=O | Active | Active | Active | Active | – | – | – | – | –
2 | Cc1cn([C@H]2C[C@H](N=[N+]=[N-])[C@@H](COP(=O)(OP(=O)(O)O)OP(=O)(O)O)O2)c(=O)[nH]c1=O | – | – | – | – | Active | Active | Active | inactive | Active
3 | Nc1ncnc2c1ncn2[C@@H]1O[C@H](COP(=O)(OP(=O)(O)O)OP(=O)(O)O)[C@@H](O)[C@H]1O | – | – | – | – | Active | Active | Active | inactive | Active
4 | Cc1cn([C@H]2C=C[C@@H](COP(=O)(OP(=O)(O)O)OP(=O)(O)O)O2)c(=O)[nH]c1=O | Active | Active | Active | Active | – | – | – | – | –

Reference: ChEMBL document CHEMBL1777700, “Inhibition of multi-drug resistant HIV-1 reverse transcriptase by nucleoside β-triphosphates” (Bioorg Med Chem Lett, 2011)
